According to publication PMC12679602 (RSC Advances, 2025):
Where “and” joins values, the source holds several entries; their conditions need not be identical. Equal values may be shown once.

What was measured:
[1] = tested on: Pseudomonas aeruginosa TISTR357; assay: Disc diffusion, P. aeruginosa; format: cell-based; settings: for Inhibition zone ± SD, P. aeruginosa: 1 mg per disc, 6 mm disc, 37 °C, 18–24 h
Summary of the method: (§1)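 Test compounds were dissolved in DMSO, and 1 mg was loaded onto sterile 6 mm paper discs. Nutrient agar plates were inoculated with bacterial suspension adjusted to 0.5 McFarland. Each plate held four zones: DMSO negative control, ciprofloxacin positive control (5 µg per disc), the free bile acid and its salts. Plates were incubated at 37 °C for 18–24 h. Inhibition zones were read in mm, in triplicate.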

[2] = tested on: Staphylococcus aureus TISTR746; assay: Disc diffusion, S. aureus; format: cell-based; settings: for Inhibition zone ± SD, S. aureus: 1 mg per disc, 6 mm disc, 37 °C, 18–24 h
Summary of the method: as §1

[3] = tested on: Staphylococcus epidermidis TISTR2172; assay: Disc diffusion, S. epidermidis; format: cell-based; settings: for Inhibition zone ± SD, S. epidermidis: 1 mg per disc, 6 mm disc, 37 °C, 18–24 h
Summary of the method: as §1

S. flexneri ATCC 9199 = assay: Disc diffusion, S. flexneri; format: cell-based, Shigella flexneri; settings: for Inhibition zone ± SD, S. flexneri: 1 mg per disc, 6 mm disc, 37 °C, 18–24 h
Summary of the method: as §1

Bacillus cereus TISTR035 = assay: Disc diffusion, B. cereus; format: cell-based; settings: for Inhibition zone ± SD, B. cereus: 1 mg per disc, 6 mm disc, 37 °C, 18–24 h
Summary of the method: as §1

[4] = tested on: Enterococcus faecalis TISTR927; assay: Disc diffusion, E. faecalis; format: cell-based; settings: for Inhibition zone ± SD, E. faecalis: 1 mg per disc, 6 mm disc, 37 °C, 18–24 h
Summary of the method: as §1

S. typhi = assay: Disc diffusion, S. typhi; format: cell-based, Salmonella enterica serovar Typhimurium TISTR1470; settings: for Inhibition zone ± SD, S. typhi: 1 mg per disc, 6 mm disc, 37 °C, 18–24 h
Summary of the method: as §1

[5] = tested on: Escherichia coli TISTR117; assay: Disc diffusion, E. coli; format: cell-based; settings: for Inhibition zone ± SD, E. coli: 1 mg per disc, 6 mm disc, 37 °C, 18–24 h
Summary of the method: as §1

[6] = tested on: Candida albicans TISTR5554; assay: Disc diffusion, C. albicans; format: cell-based; settings: for Inhibition zone ± SD, C. albicans: 1 mg per disc, 6 mm disc, 37 °C, 18–24 h
Summary of the method: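 Disc diffusion against the yeast. Test compound was in DMSO at 1 mg per 6 mm sterile paper disc, on nutrient agar inoculated with suspension standardized to 0.5 McFarland. Each plate carried a DMSO negative control, amphotericin B positive control (10 µg per disc), the free bile acid and its salts. Incubation was 37 °C for 18–24 h. Zone of inhibition was measured in mm, in triplicate.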

[7] = tested on: B. cereus, S. aureus, S. epidermidis, E. faecalis, and E. coli; assay: Disc diffusion, range over strains as summarised in text; format: cell-based; settings: for inhibition zones, range over strains: B. cereus, S. aureus, S. epidermidis, E. faecalis, E. coli, 1 mg per disc
Summary of the method: as §1

in vitro = settings: human
[8] = Staphylococcus aureus, TISTR746, read-out: Inhibition zone ± SD, S. aureus
[9] = Staphylococcus epidermidis, TISTR2172, read-out: Inhibition zone ± SD, S. epidermidis
[10] = Bacillus cereus, TISTR035, read-out: Inhibition zone ± SD, B. cereus
[11] = Enterococcus faecalis, TISTR927, read-out: Inhibition zone ± SD, E. faecalis
[12] = Escherichia coli, TISTR117, read-out: Inhibition zone ± SD, E. coli

| SMILES | Inhibition zone ± SD, P. aeruginosa [1] | Inhibition zone ± SD, S. aureus [2] | Inhibition zone ± SD, S. epidermidis [3] | Inhibition zone ± SD, S. flexneri (S. flexneri ATCC 9199) | Inhibition zone ± SD, B. cereus (Bacillus cereus TISTR035) | Inhibition zone ± SD, E. faecalis [4] | Inhibition zone ± SD, S. typhi (S. typhi) | Inhibition zone ± SD, E. coli [5] | Inhibition zone ± SD, C. albicans [6] | further results |
| --- | --- | --- | --- | --- | --- | --- | --- | --- | --- | --- |
| C[C@H](CCC(=O)O)[C@H]1CC[C@H]2[C@@H]3[C@H](O)C[C@@H]4C[C@H](O)CC[C@]4(C)[C@H]3CC[C@]12C [CDCA (13), chenodeoxycholic acid] | Inactive | 9.4 ± 0.8 mm | 11.8 ± 0.4 mm | Inactive | 13.5 ± 0.4 mm | 8.4 ± 1.1 mm | Inactive | 7.6 ± 0.6 mm | Inactive | zone of inhibition at 1000 µg/disc [2, 8]: 9.4 mm; zone of inhibition at 1000 µg/disc [3, 9]: 11.8 mm; zone of inhibition at 1000 µg/disc (Bacillus cereus TISTR035; [10]): 13.5 mm; zone of inhibition at 1000 µg/disc [4, 11]: 8.4 mm; zone of inhibition at 1000 µg/disc [5, 12]: 7.6 mm |
| C[C@H](CCC(=O)O)[C@H]1CC[C@H]2[C@@H]3CC[C@@H]4C[C@H](O)CC[C@]4(C)[C@H]3C[C@H](O)[C@]12C [DCA (5), deoxycholic acid] | Inactive | 11.7 ± 1.6 mm | 13.5 ± 0.7 mm | Inactive | 14.4 ± 1.5 mm | 10.6 ± 0.4 mm | Inactive | 10.9 ± 1.6 mm | Inactive | inhibition zones, range over strains [7]: 10.6–14.4 mm; zone of inhibition at 1000 µg/disc [3, 9]: 13.5 mm; zone of inhibition at 1000 µg/disc [4, 11]: 10.6 mm |
| CCO [Ethanol, ethanol, reference compound] |  |  |  |  |  |  |  |  |  | CC50 (A549-hACE2 cells): >70% v/v |
| C[C@H](CCC(=O)O)[C@H]1CC[C@H]2[C@@H]3CC[C@@H]4C[C@H](O)CC[C@]4(C)[C@H]3CC[C@]12C [LCA (1), lithocholic acid] | Inactive |  |  | Inactive |  |  | Inactive |  | Inactive | CC50 (in vitro): > 50 µg/mL; cytotoxicity (A549-hACE2 cells): did not show cytotoxicity |
| C[C@H](CCC(=O)O)[C@H]1CC[C@H]2[C@@H]3[C@@H](O)C[C@@H]4C[C@H](O)CC[C@]4(C)[C@H]3CC[C@]12C [UDCA (9), ursodeoxycholic acid] | Inactive | 7.8 ± 0.8 mm | 9.6 ± 0.4 mm | Inactive | 8.7 ± 0.3 mm |  | Inactive | 7.4 ± 0.4 mm | Inactive |  |
| C[C@H](CCC(=O)[O-])[C@H]1CC[C@H]2[C@@H]3[C@H](O)C[C@@H]4C[C@H](O)CC[C@]4(C)[C@H]3CC[C@]12C.C[N+](C)(C)CCO [[CDCA][Z] (16)] | Inactive | 13.8 mm and 13.8 ± 1.3 mm | 17.1 mm and 17.1 ± 0.5 mm | Inactive | 16.4 mm and 16.4 ± 0.7 mm | 12.2 mm and 12.2 ± 2.6 mm | Inactive | 10.4 mm and 10.4 ± 1.2 mm | Inactive |  |
| C[C@H](CCC(=O)[O-])[C@H]1CC[C@H]2[C@@H]3CC[C@@H]4C[C@H](O)CC[C@]4(C)[C@H]3C[C@H](O)[C@]12C.C[N+](C)(C)CCO [[DCA][Z] (8)] | Inactive | 15.4 ± 2.0 mm | 19.1 mm and 19.1 ± 0.2 mm | Inactive | 18.1 ± 1.7 mm | 15.0 mm and 15.0 ± 1.3 mm | Inactive | 13.0 ± 1.9 mm | Inactive | inhibition zones, range over strains [7]: 13.0–19.1 mm; improvement in antibacterial activity compared to its bile acid DCA (5) ([7]; S. epidermidis and E. faecalis inhibition zones): 41.4–41.5% |
| C[C@H](CCC(=O)[O-])[C@H]1CC[C@H]2[C@@H]3CC[C@@H]4C[C@H](O)CC[C@]4(C)[C@H]3CC[C@]12C.C[N+](C)(C)CCO [[LCA][Z] (4)] | Inactive |  |  | Inactive | 7.8 mm and 7.8 ± 1.2 mm |  | Inactive |  | Inactive | CC50 (A549-hACE2 cells): >50 µg/mL; cytotoxicity (A549-hACE2 cells): did not exhibit cytotoxicity |
| CC(CCC(=O)[O-])C1CCC2C3C(O)CC4CC(O)CCC4(C)C3CCC12C.C[N+](C)(C)CCO (stereo not shown) [[UDCA][Z] (12)] | Inactive | 10.3 ± 1.7 mm | 13.0 ± 0.5 mm | Inactive | 12.5 ± 0.5 mm |  | Inactive | 10.1 ± 1.1 mm | Inactive |  |
| C[C@@H]1[C@H](O)[C@@H](C)/C=C/C=C/C=C/C=C/C=C/C=C/C=C/[C@H](O[C@@H]2O[C@H](C)[C@@H](O)[C@H](N)[C@@H]2O)C[C@@H]2O[C@](O)(C[C@@H](O)C[C@@H](O)[C@H](O)CC[C@@H](O)C[C@@H](O)CC(=O)O[C@H]1C)C[C@H](O)[C@H]2C(=O)O [amphotericin B, reference compound] |  |  |  |  |  |  |  |  |  | zone of inhibition at 10 µg/disc ([6]; Candida albicans, TISTR5554, read-out: Inhibition zone ± SD, C. albicans): 21.8 ± 1.3 mm |
| O=C(O)c1cn(C2CC2)c2cc(N3CCNCC3)c(F)cc2c1=O [ciprofloxacin, reference compound] |  |  |  |  |  |  |  |  |  | zone of inhibition at 5 µg/disc ([1]; Pseudomonas aeruginosa, TISTR357, read-out: Inhibition zone ± SD, P. aeruginosa): 31.2 ± 1.1 mm; zone of inhibition at 5 µg/disc [2, 8]: 31 ± 1.5 mm; zone of inhibition at 5 µg/disc [3, 9]: 36.4 ± 0.4 mm; zone of inhibition at 5 µg/disc (S. flexneri ATCC 9199; Shigella flexneri, ATCC9199, read-out: Inhibition zone ± SD, S. flexneri): 42.1 ± 0.7 mm; zone of inhibition at 5 µg/disc (Bacillus cereus TISTR035; [10]): 33.2 ± 1.6 mm; zone of inhibition at 5 µg/disc [4, 11]: 24.1 ± 1 mm; zone of inhibition at 5 µg/disc (S. typhi; Salmonella enterica, TYPHI, read-out: Inhibition zone ± SD, S. typhi): 39.3 ± 2.6 mm; zone of inhibition at 5 µg/disc [5, 12]: 38.5 ± 2.1 mm |
